The entries come from a sample that favours hits as a whole.
HCT116 bCat-KO: beta-catenin-lacking colon tumor cell growth suppression; HCT116 beta-catenin knockout viability, CellTiter-Glo, 60 h; hits give low values; viability, % at 10 µM; 140,000 tested, 1.5% active;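 active = viability at or under a set limit, the compound median less 4 SD, cut at about 6% in these data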;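 note: 0% = Hyamine 1622 control at 20 µM and 100% = untreated cell control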
PTEN del growth: PTEN-deleted cell growth suppression; 140,000 tested, 1.2% active; viability, % at 10 µM; HCT116 PTEN-null viability, CellTiter-Glo, 60 h; hits give low values; AID 827;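 active = viability at or below a set limit, 4 SD under the median of all tested compounds, cut at about 3.7% in these data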;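 note: PTEN knockout HCT116 line with beta catenin targeted HCT116 as companion control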
Fibroblast inh: blocks proliferation of human lung fibroblasts | viability, % at 10 µM | LL 47 human lung fibroblast viability, ATP luminescence; hits give low values | 85,000 tested, 1.1% active;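 active = viability at or below 50% in the single dose screen; inactive = viability above 50%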;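 note: compound exposure lasted 72 h before the ATP readout; 100% = median luminescence of untreated cell-only wells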
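Test system: LL 47 human lung fibroblasts / Quantity: 1,150 cells in each well / Medium: IMEM growth medium with 15% fetal bovine serum / Incubation: 72 h compound exposure at 37 °C after overnight plating / Detection: CellTiter-Glo luminescence measuring cellular ATP / Read-out: % viability versus median cells-only luminescence / Benchmarks: cell-only wells, no compound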
HUVEC inhibit: human endothelial cell proliferation inhibition; 86,000 tested, 1.1% active; HUVEC proliferation, CellTiter-Glo luminescence, 72 h; hits give low values; AID 648; viability, % at 10 µM (by protocol);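 active = viability at or below 30%; inactive = viability above 30%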;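 note: 100% = median luminescence of DMSO-only cell control wells on each plate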
H69AR inhibit: growth inhibitors of human H69AR lung tumor cells. viability, % at 10 µM. H69AR lung tumor viability, ATP luminescence, 72 h; hits give low values. AID 598. 85,000 tested, 6% active;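 active = viability at or below 40%; inactive = viability above 40%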;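 note: multidrug resistant small cell line overexpressing MRP-1 efflux transporter; 100% = mean luminescence of untreated control wells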
An asterisk follows results filed as active; . = no result shown.

SMILES | HCT116 bCat-KO | PTEN del growth | Fibroblast inh | HUVEC inhibit | H69AR inhibit
O=c1cc(CN2CCN(c3ccccc3)CC2)c2cc(O)c(-c3ccccc3)cc2o1 | 87 | 84 | 48* | 35 | 5.0*
Oc1c(Cl)cc(Cl)cc1Sc1cc(Cl)cc(Cl)c1O | 4.0* | 4 | 84 | 33 | 14*
Cc1cc(C(C#N)c2cccc(Cl)c2)n2ncnc2n1 (stereo not drawn) | 89 | 93 | 102 | 102 | 104
COc1ccccc1C(=O)Oc1cc(N)n(S(=O)(=O)c2ccc(C)cc2)n1 | 96 | 105 | . | . | .
CN1c2ccccc2C(C)(C)[C@]12C=Cc1cc(O)ccc1O2 | 30 | 31 | 88 | 49 | 8.6*
COC(=O)c1sccc1NC(=O)c1cc(-c2cccc(C)c2)nc2ccccc12 | 2.0* | 0.8* | . | . | .
Cc1csc(Nc2ccccc2C(F)(F)F)n1 | 81 | 88 | 94 | 92 | 106
Cc1ccc(NC(=O)CCSc2ccccn2)cc1 | 95 | 99 | . | . | .
CCOc1cc2c(cc1OCC)C(c1cc(OC)c(O)c(OC)c1)NCC2 (stereo not drawn) | . | . | 108 | 113 | 89
COC(=O)c1ccccc1NC(=S)N(Cc1ccc2c(c1)OCO2)Cc1cc2cc(OC)ccc2[nH]c1=O | 75 | 73 | . | . | .
Cc1[nH]c2ccccc2c1SCCN | . | . | 94 | 96 | 35*
O=C(OCC1OC(n2cnc3c(N(C(=O)c4ccccc4)C(=O)c4ccccc4)ncnc32)C(O)C1F)c1ccccc1 (stereo not drawn) | 78 | 82 | 105 | 84 | 2.7*
COc1ccc(Cn2c(=O)[nH]c3cc(C(=O)Nc4ccc(N5CCN(C)CC5)cc4)ccc32)cc1 | 63 | 56 | . | . | .
O=C(Nc1cc(Cl)ccc1Cl)c1ccc(OC(=O)c2ccco2)cc1 | 96 | 89 | 117 | 94 | 90
CCCCCCOC(=O)C(C#N)c1nc2ccccc2nc1N1CCN(CC)CC1 (stereo not drawn) | 107 | 98 | 84 | 4.3* | 88
CCOC(=O)N1CCN(C(=O)C2CCC(CNS(=O)(=O)c3ccc(Cl)cc3)CC2)CC1 (stereo not drawn) | 104 | 104 | 97 | 97 | 82
O=C(Nc1ccc2nc(-c3ccco3)c(-c3ccco3)nc2c1)N1CCCCCC1 | 87 | 84 | . | . | .
Cc1c(C(=O)NCc2ccccc2)oc2ccc(S(=O)(=O)N3CCC4(CC3)OCCO4)cc12 | 76 | 66 | 91 | 84 | 73
Cc1nc2c(ccc3nc(NC(=O)c4ccc(S(=O)(=O)N(C)C)cc4)sc32)s1 | 80 | 74 | 95 | 47 | 35*
CCOC(=O)CNC(=O)C(=O)c1c(O)[nH]c2ccccc12 | 87 | 105 | 48* | 97 | 92
COc1ccccc1NC(=O)Nc1c(C)n(C)n(-c2ccccc2)c1=O | 100 | 93 | 102 | 94 | 32*
COc1cc(/C=C(\C#N)C(=O)Nc2cccnc2)ccc1OC(C)C | 99 | 95 | . | . | .
CCCOC(=O)c1ccc(Nc2nc(C)cc(=O)[nH]2)cc1 | 94 | 94 | 106 | 94 | 17*
O=C(N/N=C/C=C/c1ccccc1)c1cccc(Br)c1 | 59 | 57 | 77 | 80 | 37*
Cc1ccc(CCNC(=O)CCc2nc3ccccc3[nH]2)cc1 | 98 | 101 | . | . | .
SMILES | HCT116 bCat-KO | PTEN del growth | Fibroblast inh | HUVEC inhibit | H69AR inhibit
COc1cc(C(=O)N2CCCc3ccccc32)cc(OC)c1OC | 40 | 36 | 112 | 89 | 25*
CC(C)(C)C1=CC(=O)C(N2CCOCC2)=CC1=O | 2.0* | 2.0* | . | . | .
COC(=O)c1c(NC(=O)CSc2nc3ccccc3c(=O)n2Cc2ccco2)sc(C)c1C | 41 | 61 | . | . | .
CC(=O)N1CCc2cc(S(=O)(=O)N3CCOCC3)ccc21 | 92 | 96 | 106 | 102 | 95
CC(C)(C)c1cnnn1-c1ccc(C(=O)CCl)cc1 | 102 | 93 | 16* | 40 | 1.6*
COc1ccc(C(=O)Nc2ccc(-c3ccc(C)o3)cc2)cc1S(=O)(=O)N1CCOCC1 | 5.7* | 11 | 73 | 53 | 22*
C#CC(=O)N(c1cccc(OC)c1)C(C(=O)NC1CCCC1)c1cccs1 (stereo not drawn) | 0.5* | 1.0* | . | . | .
CCCCOc1ccccc1NC(=O)Cn1c(-c2nonc2N)nc2ccccc21 | 1.8* | 1.6* | . | . | .
COc1cnc(SCc2c(Cl)cccc2Cl)nc1Cl | 88 | 75 | . | . | .
CCc1ccc2[nH]c(=O)c(CN(CCCN3CCOCC3)C(=O)Nc3ccc(F)cc3)cc2c1 | 88 | 81 | 94 | 77 | 34*
Cc1ccc(-n2c(SCC(=O)Nc3ccc4cn[nH]c4c3)nnc2-c2ccco2)cc1 | 89 | 88 | 82 | 82 | 32*
COc1ccc(CN2C(=O)CN=C2Nc2cc(C)ccc2C)cc1 | 98 | 91 | 95 | 79 | 40*
COc1ccccc1C(O)(C(=O)NN(C)c1ccccc1)c1ccccc1OC | 90 | 81 | . | . | .
N=c1c(C(=O)NC2CCCCC2)cc2c(=O)n3ccccc3nc2n1CCN1CCOCC1 | . | . | 107 | 106 | 84
COc1cccc(CNC(=O)c2nnn(CC(=O)Nc3ccc(C)c(C)c3)c2N)c1 | 88 | 77 | 59 | 74 | 51
Nc1c(Cl)ncnc1N/N=C/c1ccc2ccccc2n1 | 5.1* | 3.0* | . | . | .
O=c1[nH]c(CN2CCc3ccccc3C2)nc2ccccc12 | 92 | 110 | 83 | 81 | 86
COc1ccccc1NS(=O)(=O)c1cc(NC(=O)/C=C/c2cccs2)ccc1N1CCOCC1 | 82 | 83 | . | . | .
CCC(C)(C)NC(=O)C(c1ccncc1)N(Cc1ccc(C)cc1)C(=O)c1csnn1 (stereo not drawn) | 101 | 97 | 94 | 100 | 83
COc1c(N2CCN(C(=S)NCc3ccccc3)C(C)C2)c(F)cc2c(=O)c(C(=O)O)cn(C3CC3)c12 (stereo not drawn) | 13 | 13 | 98 | 108 | 2.5*
CCCC(=O)Nc1sc(C)c(C)c1C(=O)Nc1cccc(C)c1 | 99 | 101 | . | . | .
Cc1ccc2oc(-c3cccc(NC(=O)c4cc(-n5cnnc5)ccc4Cl)c3)nc2c1 | 88 | 94 | 51 | 58 | 11*
CN1/C(=C/C(=O)c2cccs2)Sc2ccccc21 | 65 | 64 | 90 | 74 | 47
Cc1ccnc(NC(=S)NC(=O)c2cccs2)c1 | 81 | 84 | . | . | .
Cc1ccc(C2CC(c3ccccc3OC(F)F)Nc3ncnn32)cc1 (stereo not drawn) | 88 | 94 | . | . | .
SMILES | HCT116 bCat-KO | PTEN del growth | Fibroblast inh | HUVEC inhibit | H69AR inhibit
N/C(=N\OC(=O)CCC1CCCC1)c1cccnc1 | 100 | 96 | . | . | .
COC(=O)C1=C(C)N=c2s/c(=C3\C(=O)Nc4ccccc43)c(=O)n2C1c1ccccc1 (stereo not drawn) | 98 | 94 | 82 | 3.3* | 0.9*
Cn1c(=O)oc2cc(S(=O)(=O)N3CCCc4ccccc43)ccc21 | 15 | 15 | 50 | 48 | 23*
N#CC(c1ccc(Cl)cc1)c1ccc2c(C(F)(F)F)cc(C(F)(F)F)nc2n1 (stereo not drawn) | 0.9* | 0.8* | 18* | 27* | 4.6*
O=C(CCC1CCCCC1)Nc1ccccc1O | 97 | 94 | 116 | 107 | 95
COc1ccc2cc3cc(C(=O)NCc4ccco4)oc3nc2c1 | 91 | 85 | 107 | 74 | 93
CCN(C1CCCCC1)S(=O)(=O)c1ccc(S(=O)(=O)N(CC(=O)Nc2ccccc2)C2CC2)cc1 | 94 | 104 | 87 | 92 | 58
CCOC(=O)C(=Cc1cc(=O)c(OC)co1)C(=O)OCC | 1.9* | 1.4* | . | . | .

Source: PubChem BioAssay (SRMLSC)
